Source: ChEMBL document CHEMBL4334552, “Discovery of BMS-986260, a Potent, Selective, and Orally Bioavailable TGFβR1 Inhibitor as an Immuno-oncology Agent” (ACS Med Chem Lett, 2020)

Legend:
[1] = Cardiovascular toxicity in dog assessed as valvulo-pathy at 5 mg/kg, po for 10 days; assay type: organism-based, Canis lupus familiaris; details: in vivo, 240 h
Method in brief: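 Exploratory toxicology studies of 10 days with daily oral dosing in rats and dogs. Cardiovascular findings, including valvulopathy and aortic pathology, were assessed.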

[2] = target: Cytochrome P450 3A4 (Homo sapiens, UniProt P08684); test: Induction of recombinant CYP3A4 (unknown origin) up to 24 microM; assay type: ADME; details: recombinant enzyme
[3] = Half life in Beagle dog at 1 mg/kg, iv; assay type: ADME, organism-based, Canis lupus familiaris; details: in vivo
Method in brief: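 Male Beagle dogs (n = 2) pretreated with pentagastrin were given 1 mg/kg iv in 5:45:50 EtOH/PEG400/saline at 1 mL/kg. A 5 mg/kg oral arm used 5% ethanol, 45% PEG400, 50% 25 mM acetate buffer pH 4.0. Half-life was from the iv arm.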

[4] = target: T1, TGF-beta receptor type-1 (Homo sapiens, UniProt P36897); test: Inhibition of TGFbetaR1 in anti-CD3/anti-CD28/IL-2/TGFbeta -stimulated human Treg cells assessed as downregulation of FOXP3 expression incubated for 5 days by flow cytometry analysis
T1 sequence (P36897 whole entry): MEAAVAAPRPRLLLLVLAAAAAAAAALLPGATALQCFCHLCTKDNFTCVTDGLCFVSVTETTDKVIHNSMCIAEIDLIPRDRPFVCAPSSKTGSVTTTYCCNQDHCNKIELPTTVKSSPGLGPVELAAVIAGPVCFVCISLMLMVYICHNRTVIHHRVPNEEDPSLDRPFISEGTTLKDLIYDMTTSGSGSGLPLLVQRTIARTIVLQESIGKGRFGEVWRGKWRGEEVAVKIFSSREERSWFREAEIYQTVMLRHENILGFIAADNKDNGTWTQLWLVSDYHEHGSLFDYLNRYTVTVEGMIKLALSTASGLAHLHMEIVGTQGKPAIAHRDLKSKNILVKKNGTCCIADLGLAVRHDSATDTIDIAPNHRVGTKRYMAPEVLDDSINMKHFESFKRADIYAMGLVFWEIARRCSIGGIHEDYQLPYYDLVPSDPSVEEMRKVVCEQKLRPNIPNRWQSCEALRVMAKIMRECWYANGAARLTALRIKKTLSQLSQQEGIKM

[5] = Cmax in Sprague Dawley rat at 10 mg/kg, po; assay type: ADME, organism-based; parameters: dose 10 mg/kg, route oral; details: in vivo
Method in brief: (§1)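 Male Sprague–Dawley rats, n = 3, given 5 mg/kg iv or 10 mg/kg po as a PEG400 solution.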

[6] = Half life in Balb/C mouse at 5 mg/kg, iv; assay type: ADME, organism-based; details: in vivo
Method in brief: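 Male Balb/C mice (n = 3) dosed iv at 5 mg/kg in the same PK study as a 10 mg/kg oral arm. Vehicle was 70% 25 mM acetate buffer pH 4.0, 5% ethanol, 25% PEG 400. Half-life was taken from the iv arm.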

[7] = Total AUC in Balb/C mouse at 5 mg/kg, iv; assay type: ADME, organism-based; parameters: dose 5 mg/kg, route intravenous, time AUCmax; details: in vivo
Method in brief: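 Male Balb/C mice (n = 3) dosed iv at 5 mg/kg and po at 10 mg/kg. Vehicle was 70% 25 mM acetate buffer pH 4.0, 5% ethanol and 25% PEG 400.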

[8] = target: T2, TGF-beta receptor type-1 (Mus musculus, UniProt Q64729); test: Inhibition of TGFBR1 in mouse biochemical assay assessed as apparent inhibition constant; details: read-out: Ki(app)
T2 sequence (Q64729 whole entry): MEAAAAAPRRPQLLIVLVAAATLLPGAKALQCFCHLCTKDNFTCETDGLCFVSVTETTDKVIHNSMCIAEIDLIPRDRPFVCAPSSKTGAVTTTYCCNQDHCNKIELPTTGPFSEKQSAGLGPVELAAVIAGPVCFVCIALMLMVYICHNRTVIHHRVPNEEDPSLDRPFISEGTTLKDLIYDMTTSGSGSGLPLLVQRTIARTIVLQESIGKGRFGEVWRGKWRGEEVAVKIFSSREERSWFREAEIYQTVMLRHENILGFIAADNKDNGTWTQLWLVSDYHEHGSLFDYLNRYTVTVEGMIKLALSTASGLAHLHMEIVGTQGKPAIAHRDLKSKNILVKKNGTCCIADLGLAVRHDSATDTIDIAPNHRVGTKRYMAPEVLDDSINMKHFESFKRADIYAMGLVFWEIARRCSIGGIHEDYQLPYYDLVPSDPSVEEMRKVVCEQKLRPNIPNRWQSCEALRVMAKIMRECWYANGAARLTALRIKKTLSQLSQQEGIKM

[9] = Half life in mouse hepatocytes; assay type: ADME, cell-based, Hepatocyte
[10] = target: Voltage-gated inwardly rectifying potassium channel KCNH2 (Homo sapiens, UniProt Q12809); test: Inhibition of human ERG by electrophysiology analysis
[11] = Clearance in Sprague Dawley rat at 5 mg/kg, iv; assay type: ADME, organism-based; details: in vivo; method in brief: as §1
[12] = Half life in human liver microsomes in presence of UGT/UDPGA; assay type: ADME, Microsome
[13] = target: Phosphodiesterase 4 (Homo sapiens, UniProt P27815+Q08499+Q07343+Q08493); test: Inhibition of PDE4 (unknown origin) by HTRF assay; assay type: protein assay
[14] = Cmax in Beagle dog at 5 mg/kg, po; assay type: ADME, organism-based, Canis lupus familiaris; parameters: dose 5 mg/kg, route oral; details: in vivo
Method in brief: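 Male Beagle dogs, n = 2, pretreated with pentagastrin. The po dose of 5 mg/kg was in 5% ethanol, 45% PEG400 and 50% 25 mM acetate buffer pH 4.0. The iv dose of 1 mg/kg was in 5:45:50 EtOH/PEG400/saline at 1 mL/kg.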

[15] = target: TGF-beta receptor type-2 (Homo sapiens, UniProt P37173); test: Inhibition of wild type His-tagged TGFBR2 kinase domain (unknown origin) incubated for 1 hr by HTRF analysis
[16] = target: Cytochrome P450 2D6 (Homo sapiens, UniProt P10635); test: Inhibition of recombinant CYP2D6 (unknown origin); assay type: ADME
[17] = target: T1, TGF-beta receptor type-1; test: Inhibition of TGFbetaR1 in TGFbeta-stimulated human T cells assessed as reduction in SMAD3 phosphorylation preincubated for 1 hr followed by TGFbeta-stimulation for 90 mins by Alphalisa assay
[18] = target: T3, Cytochrome P450 1A2 (Homo sapiens, UniProt P05177); test: Induction of recombinant CYP1A2 (unknown origin) up to 24 microM; assay type: ADME; details: recombinant enzyme
T3 sequence (P05177 whole entry): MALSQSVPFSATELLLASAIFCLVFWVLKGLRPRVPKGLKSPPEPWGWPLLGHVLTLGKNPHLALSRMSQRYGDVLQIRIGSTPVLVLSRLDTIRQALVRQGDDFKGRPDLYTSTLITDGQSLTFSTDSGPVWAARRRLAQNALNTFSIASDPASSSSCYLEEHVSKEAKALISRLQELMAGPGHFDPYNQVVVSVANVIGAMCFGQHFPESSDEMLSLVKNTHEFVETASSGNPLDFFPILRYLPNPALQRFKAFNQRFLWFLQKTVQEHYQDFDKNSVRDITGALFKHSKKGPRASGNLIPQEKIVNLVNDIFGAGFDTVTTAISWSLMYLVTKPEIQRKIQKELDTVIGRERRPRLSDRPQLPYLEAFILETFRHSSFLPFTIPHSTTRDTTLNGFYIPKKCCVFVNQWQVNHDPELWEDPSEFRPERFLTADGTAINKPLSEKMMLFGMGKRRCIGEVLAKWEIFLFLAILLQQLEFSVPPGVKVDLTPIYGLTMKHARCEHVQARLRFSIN

Sequence of TGF-beta receptor type-2 (P37173 whole entry, the tested form may be a part): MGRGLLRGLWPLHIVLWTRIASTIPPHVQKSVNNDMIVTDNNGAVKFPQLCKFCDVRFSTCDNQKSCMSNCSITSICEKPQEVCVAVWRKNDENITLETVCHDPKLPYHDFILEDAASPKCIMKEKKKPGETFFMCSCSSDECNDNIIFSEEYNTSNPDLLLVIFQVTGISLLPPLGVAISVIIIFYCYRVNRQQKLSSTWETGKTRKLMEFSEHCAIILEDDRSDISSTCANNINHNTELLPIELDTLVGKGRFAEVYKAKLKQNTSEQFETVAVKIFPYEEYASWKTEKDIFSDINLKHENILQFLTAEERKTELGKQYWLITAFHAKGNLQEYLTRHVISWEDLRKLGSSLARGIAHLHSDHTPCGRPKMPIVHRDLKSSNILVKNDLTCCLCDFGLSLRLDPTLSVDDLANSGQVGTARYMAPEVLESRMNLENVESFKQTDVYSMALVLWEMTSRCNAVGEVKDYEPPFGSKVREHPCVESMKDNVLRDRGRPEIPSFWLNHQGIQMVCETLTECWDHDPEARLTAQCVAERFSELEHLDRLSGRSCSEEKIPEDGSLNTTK
Sequence of Cytochrome P450 2D6 (P10635 whole entry): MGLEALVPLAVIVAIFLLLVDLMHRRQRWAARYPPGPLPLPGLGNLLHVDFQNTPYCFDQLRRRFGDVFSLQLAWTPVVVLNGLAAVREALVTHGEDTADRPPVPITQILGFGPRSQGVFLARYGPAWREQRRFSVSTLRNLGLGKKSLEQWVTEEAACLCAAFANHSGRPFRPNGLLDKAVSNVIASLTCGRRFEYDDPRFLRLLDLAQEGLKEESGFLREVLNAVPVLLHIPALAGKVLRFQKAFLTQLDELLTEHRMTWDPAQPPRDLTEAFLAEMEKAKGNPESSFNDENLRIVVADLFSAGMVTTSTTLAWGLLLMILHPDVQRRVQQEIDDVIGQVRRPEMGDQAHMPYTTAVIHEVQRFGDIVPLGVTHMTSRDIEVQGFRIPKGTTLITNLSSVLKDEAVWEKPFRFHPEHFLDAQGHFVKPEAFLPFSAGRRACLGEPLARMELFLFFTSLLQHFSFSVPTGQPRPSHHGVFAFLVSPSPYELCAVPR
Sequence of Cytochrome P450 3A4 (P08684 whole entry): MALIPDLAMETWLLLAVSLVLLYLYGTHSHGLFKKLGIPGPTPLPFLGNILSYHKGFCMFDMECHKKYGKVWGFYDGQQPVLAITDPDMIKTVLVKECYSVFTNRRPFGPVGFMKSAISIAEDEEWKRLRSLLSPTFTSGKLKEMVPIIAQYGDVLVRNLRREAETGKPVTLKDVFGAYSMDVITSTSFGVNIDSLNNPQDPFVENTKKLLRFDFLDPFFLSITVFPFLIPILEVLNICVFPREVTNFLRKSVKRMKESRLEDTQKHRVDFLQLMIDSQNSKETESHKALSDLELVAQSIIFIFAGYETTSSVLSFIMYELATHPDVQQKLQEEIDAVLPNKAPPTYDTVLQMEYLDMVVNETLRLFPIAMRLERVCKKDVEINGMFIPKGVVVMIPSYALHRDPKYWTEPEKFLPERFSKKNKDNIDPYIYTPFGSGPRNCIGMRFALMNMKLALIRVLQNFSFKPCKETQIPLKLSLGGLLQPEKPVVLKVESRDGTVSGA
Sequence of Voltage-gated inwardly rectifying potassium channel KCNH2 (Q12809 whole entry): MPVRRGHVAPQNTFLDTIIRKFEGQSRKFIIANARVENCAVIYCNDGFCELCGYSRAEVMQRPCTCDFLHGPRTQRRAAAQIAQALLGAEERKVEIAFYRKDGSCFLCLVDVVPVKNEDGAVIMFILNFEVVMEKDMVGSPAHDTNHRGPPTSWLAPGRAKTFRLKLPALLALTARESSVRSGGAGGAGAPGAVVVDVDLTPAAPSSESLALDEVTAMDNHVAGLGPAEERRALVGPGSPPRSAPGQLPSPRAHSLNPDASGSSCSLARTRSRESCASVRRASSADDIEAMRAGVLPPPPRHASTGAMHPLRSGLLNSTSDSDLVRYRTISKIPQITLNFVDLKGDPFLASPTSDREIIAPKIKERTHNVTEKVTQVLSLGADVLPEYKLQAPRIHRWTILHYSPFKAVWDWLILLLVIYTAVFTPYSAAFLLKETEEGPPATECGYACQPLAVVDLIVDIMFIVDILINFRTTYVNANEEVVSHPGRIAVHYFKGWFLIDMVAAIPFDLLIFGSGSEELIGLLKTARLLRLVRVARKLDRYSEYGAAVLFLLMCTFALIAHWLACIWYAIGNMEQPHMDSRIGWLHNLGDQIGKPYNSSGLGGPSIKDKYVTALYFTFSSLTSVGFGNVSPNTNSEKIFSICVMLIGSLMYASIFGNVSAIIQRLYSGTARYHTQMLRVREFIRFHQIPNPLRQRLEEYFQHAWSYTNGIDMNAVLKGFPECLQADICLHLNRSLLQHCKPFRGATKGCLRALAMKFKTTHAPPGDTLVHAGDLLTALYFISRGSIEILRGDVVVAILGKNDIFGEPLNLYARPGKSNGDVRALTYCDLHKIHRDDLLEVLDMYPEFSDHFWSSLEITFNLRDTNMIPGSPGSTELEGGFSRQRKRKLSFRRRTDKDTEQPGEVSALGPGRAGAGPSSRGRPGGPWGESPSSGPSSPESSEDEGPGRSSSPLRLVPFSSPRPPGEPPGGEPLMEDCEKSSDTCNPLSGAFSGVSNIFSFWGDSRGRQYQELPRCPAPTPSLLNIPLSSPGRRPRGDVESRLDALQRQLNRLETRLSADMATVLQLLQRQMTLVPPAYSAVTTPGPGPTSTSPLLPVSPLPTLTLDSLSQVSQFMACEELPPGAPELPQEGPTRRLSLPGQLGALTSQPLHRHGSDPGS

Activity [2]: Not Active | half-life [3]: 5 h | IC50 [4]: 230 nM | Cmax [5]: 12.7 µM | half-life [6]: 9.1 h | AUC [7]: 26.3 µM·h | Ki [8]: 1.4 nM | half-life [9]: 1.27 h | clearance [11]: 5.6 mL/min/kg | half-life [12]: > 2 h | IC50 [13]: 11000 nM | Cmax [14]: 11.2 µM | IC50 [15]: > 15000 nM | IC50 [16]: > 20000 nM | IC50 [17]: 150 nM | Activity [18]: Not Active
Compound: N#Cc1cnc2ccc(-c3c(-c4ccc(F)c(Cl)c4)ncn3CCO)nn12
Activity [1]: Toxic | IC50 [10]: > 10000 nM
